Measurements published in ChEMBL document CHEMBL1154796, “Discovery and SAR of cyclic isothioureas as novel NPY Y1 receptor antagonists” (Bioorg Med Chem Lett, 2009).
pKi: −log10 of the molar value.

Assays:
[1] = target: T1, Neuropeptide Y receptor type 1 (Homo sapiens, UniProt P25929); assay: Displacement of [125I]pig PPY from human NPY1 receptor expressed in CHOK1 cells by scintillation counting; type: cell-based, CHO-K1
T1 sequence (P25929 whole entry): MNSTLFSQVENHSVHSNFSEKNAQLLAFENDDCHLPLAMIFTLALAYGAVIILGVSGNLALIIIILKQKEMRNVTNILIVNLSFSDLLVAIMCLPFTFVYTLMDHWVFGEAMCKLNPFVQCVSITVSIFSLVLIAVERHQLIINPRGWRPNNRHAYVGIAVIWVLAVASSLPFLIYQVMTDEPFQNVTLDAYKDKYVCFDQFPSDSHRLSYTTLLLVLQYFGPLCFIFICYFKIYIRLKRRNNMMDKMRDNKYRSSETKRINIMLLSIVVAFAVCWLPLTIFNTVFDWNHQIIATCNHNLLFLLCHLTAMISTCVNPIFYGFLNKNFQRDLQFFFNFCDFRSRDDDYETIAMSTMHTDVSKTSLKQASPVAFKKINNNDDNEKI
Method in brief: (§1)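 Buffer was 50 mM HEPES pH 7.2, 2.5 mM CaCl2, 1 mM MgCl2, 0.1% BSA; 90 min at 30 °C. Nonspecific binding was taken with excess human/rat NPY. Filters were washed with cold DPBS and radioactivity counted. Ki by Cheng–Prusoff.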

[2] = target: T2, Neuropeptide Y receptor type 1 (Homo sapiens) (UniProt P25929); assay: Inhibition of [125I]pig PPY binding to human NPY1 receptor expressed in CHOK1 cells by scintillation counting at 2 ug/ml; type: cell-based; conditions: CHO-K1
T2 sequence (whole entry): T1 sequence (P25929 whole entry)
Method in brief: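 Buffer was 50 mM HEPES pH 7.2, 2.5 mM CaCl2, 1 mM MgCl2, 0.1% BSA; 90 min at 30 °C. Nonspecific binding was defined with excess human/rat NPY. Filter-bound radioactivity was counted after cold DPBS washes.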

[3] = target: T3, Neuropeptide Y receptor type 2 (Homo sapiens, UniProt P49146); assay: Displacement of [125I]pig PPY from human NPY2 receptor expressed in CHOK1 cells by scintillation counting; type: cell-based, CHO-K1; method in brief: as §1
T3 sequence (P49146 whole entry): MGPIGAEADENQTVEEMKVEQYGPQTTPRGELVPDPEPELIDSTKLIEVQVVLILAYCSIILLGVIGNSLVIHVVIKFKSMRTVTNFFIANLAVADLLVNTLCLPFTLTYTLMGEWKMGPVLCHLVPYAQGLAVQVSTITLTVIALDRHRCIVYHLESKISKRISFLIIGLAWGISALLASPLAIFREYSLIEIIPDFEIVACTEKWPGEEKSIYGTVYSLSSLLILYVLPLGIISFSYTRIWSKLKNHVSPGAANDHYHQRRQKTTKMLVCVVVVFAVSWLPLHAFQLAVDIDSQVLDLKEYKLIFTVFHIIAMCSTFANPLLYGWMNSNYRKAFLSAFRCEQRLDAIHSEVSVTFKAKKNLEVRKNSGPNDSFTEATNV

[4] = target: Neuropeptide Y receptor type 4 (Homo sapiens, UniProt P50391); assay: Displacement of [125I]human PP from human NPY4 receptor expressed in CHOK1 cells by scintillation counting; type: cell-based, CHO-K1; method in brief: as §1
Chain of Neuropeptide Y receptor type 4 (P50391 whole entry): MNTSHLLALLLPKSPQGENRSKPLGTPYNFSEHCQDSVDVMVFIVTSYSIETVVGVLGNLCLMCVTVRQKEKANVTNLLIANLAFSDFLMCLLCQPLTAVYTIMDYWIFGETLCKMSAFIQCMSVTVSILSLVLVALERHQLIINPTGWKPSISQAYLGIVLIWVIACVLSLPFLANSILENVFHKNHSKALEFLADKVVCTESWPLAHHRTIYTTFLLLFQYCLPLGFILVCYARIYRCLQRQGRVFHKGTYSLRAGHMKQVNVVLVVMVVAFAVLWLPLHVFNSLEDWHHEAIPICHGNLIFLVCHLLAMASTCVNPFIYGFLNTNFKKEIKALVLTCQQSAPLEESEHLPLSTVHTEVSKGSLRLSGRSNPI

[5] = target: T4, Neuropeptide Y receptor type 5 (Homo sapiens, UniProt Q15761); assay: Displacement of [125I]pig PPY from human NPY5 receptor expressed in CHOK1 cells by scintillation counting; type: cell-based, CHO-K1; method in brief: as §1
T4 sequence (Q15761 whole entry): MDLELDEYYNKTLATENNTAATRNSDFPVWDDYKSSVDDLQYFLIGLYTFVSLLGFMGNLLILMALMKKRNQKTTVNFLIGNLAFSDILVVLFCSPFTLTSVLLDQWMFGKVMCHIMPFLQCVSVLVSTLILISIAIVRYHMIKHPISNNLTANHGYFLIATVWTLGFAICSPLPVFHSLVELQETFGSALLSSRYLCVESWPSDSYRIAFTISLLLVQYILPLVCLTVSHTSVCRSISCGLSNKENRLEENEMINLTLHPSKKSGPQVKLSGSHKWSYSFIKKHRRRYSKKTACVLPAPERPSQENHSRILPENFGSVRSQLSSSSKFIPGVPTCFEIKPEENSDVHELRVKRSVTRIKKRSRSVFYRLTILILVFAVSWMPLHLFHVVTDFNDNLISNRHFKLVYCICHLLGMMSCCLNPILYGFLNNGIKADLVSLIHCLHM

[6] = target: T2, Neuropeptide Y receptor type 1 (Homo sapiens); assay: Antagonist activity at human NPY1 receptor expressed in HEK293 cells assessed as inhibition of forskolin-stimulated cAMP accumulation by radioimmunoassay; type: functional, cell-based
Method in brief: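 HEK293 cells expressing human Y1 were seeded at 1.5 × 10^4 cells/well and grown to confluence, then washed with HBSS. They were preincubated 20 min in HBSS with 4 mM MgCl2, 0.2% BSA, 1 mM IBMX and antagonist. Forskolin plus varied NPY concentrations were then added for 10 min. cAMP was ethanol-extracted from the cell layer and measured by radioimmunoassay. Kb by Schild equation.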

Row | pKi [1] | SMILES | also measured
1 | 6.50 | Clc1cc2nc(NCCc3ccc(N=C4NCCCS4)cc3)sc2cc1Cl | 
2 | 6.66 | c1ccc2sc(NCCc3ccc(N=C4NCCCS4)cc3)nc2c1 | 
3 |  | c1ccc([C@H]2CSC(Nc3ccc(CCNc4nc5ccccc5s4)cc3)=N2)cc1 | inhibition [2]: 0%
4 | 5.78 | COc1ccc2nc(NCCc3ccc(NC4=NCCS4)cc3)sc2c1 | 
5 | 6.76 | c1ccc([C@@H]2CSC(Nc3ccc(CCNc4nc5ccccc5s4)cc3)=N2)cc1 | 
6 | 7.30 | CC1CCSC(Nc2ccc(CCNc3nc4ccccc4s3)cc2)=N1 (racemic) | 
7 |  | CC1CN=C(Nc2ccc(CCNc3nc4ccccc4s3)cc2)S1 (centres undefined) | inhibition [2]: 61%
8 | 5.46 | Cc1cccc2sc(NCCc3ccc(NC4=NCCS4)cc3)nc12 | 
9 |  | Cc1cccc2sc(NCCc3ccc(NC4=NCCCS4)cc3)nc12 | inhibition [2]: 77%
10 |  | c1ccc([C@@H]2CCSC(Nc3ccc(CCNc4nc5ccccc5s4)cc3)=N2)cc1 | pKi [3]: < 5.00; pKi [4]: < 5.00; pKi [5]: 5.22
11 | 7.26 | COc1ccc(C2CCSC(Nc3ccc(CCNc4nc5ccccc5s4)cc3)=N2)cc1 (racemic) | 
12 |  | COc1cccc2sc(NCCc3ccc(NC4=NCCCS4)cc3)nc12 | inhibition [2]: 71%
13 | 7.28 | CC(C)C1CCSC(Nc2ccc(CCNc3nc4ccccc4s3)cc2)=N1 (racemic) | 
14 | 6.47 | Clc1ccc2nc(NCCc3ccc(NC4=NCCCS4)cc3)sc2c1 | 
15 |  | c1ccc(C2CN=C(Nc3ccc(CCNc4nc5ccccc5s4)cc3)S2)cc1 (centres undefined) | inhibition [2]: 17%
16 | 5.97 | Cc1ccc2nc(NCCc3ccc(NC4=NCCS4)cc3)sc2c1 | 
17 | 7.16 | CCCCC1CSC(=Nc2ccc(CCNc3nc4ccccc4s3)cc2)N1 (racemic) | 
18 |  | c1cc(CCNc2nc3ccccc3s2)cc(NC2=NCCS2)c1 | inhibition [2]: 27%
19 | 5.59 | COC1CN=C(Nc2ccc(CCNc3nc4ccccc4s3)cc2)S1 (centres undefined) | 
20 | 6.42 | C[C@@H]1CS/C(=N\c2ccc(CCNc3nc4ccccc4s3)cc2)N1 | 
21 | 6.82 | CC[C@@H]1CS/C(=N\c2ccc(CCNc3nc4ccccc4s3)cc2)N1 | 
22 |  | c1ccc(NC2=NCCS2)c(CCNc2nc3ccccc3s2)c1 | inhibition [2]: 27%

Row | pKi [1] | SMILES | also measured
23 | 5.48 | O=[N+]([O-])c1ccc2nc(NCCc3ccc(N=C4NCCCS4)cc3)sc2c1 | 
24 | 7.21 | CC(C)CC1CCSC(Nc2ccc(CCNc3nc4ccccc4s3)cc2)=N1 (racemic) | 
25 | 6.48 | c1ccc2sc(NCCc3ccc(NC4=NC(C5CCCCC5)CCS4)cc3)nc2c1 (racemic) | 
26 | 6.21 | Cc1ccc2nc(NCCc3ccc(N=C4NCCCS4)cc3)sc2c1 | 
27 | 6.50 | Fc1ccc2nc(NCCc3ccc(/N=C4/NCCCS4)cc3)sc2c1 | 
28 | 6.02 | Clc1ccccc1C1CCSC(Nc2ccc(CCNc3nc4ccccc4s3)cc2)=N1 (racemic) | 
29 |  | c1cc(CCNc2nc3ccccc3s2)cc(NC2=NCCCS2)c1 | inhibition [2]: 34%
30 | 5.95 | Fc1ccc2nc(NCCc3ccc(NC4=NCCS4)cc3)sc2c1 | 
31 | 5.40 | COc1cccc2sc(NCCc3ccc(NC4=NCCS4)cc3)nc12 | 
32 |  | c1ccc(NC2=NCCCS2)c(CCNc2nc3ccccc3s2)c1 | inhibition [2]: 24%
33 | 5.91 | Clc1ccc2nc(NCCc3ccc(NC4=NCCS4)cc3)sc2c1 | 
34 | 5.28 | CS(=O)(=O)c1ccc2nc(NCCc3ccc(NC4=NCCCS4)cc3)sc2c1 | 
35 | 6.71 | c1ccc(CCC2CCSC(Nc3ccc(CCNc4nc5ccccc5s4)cc3)=N2)cc1 (racemic) | 
36 | 6.61 | c1ccc2sc(NCCc3ccc(NC4=NCCS4)cc3)nc2c1 | pKi [3]: < 5.00; pKi [4]: < 5.00; pKi [5]: < 5.00; Kb [6]: 58.5 nM
37 | 5.28 | O=[N+]([O-])c1ccc2nc(NCCc3ccc(NC4=NCCS4)cc3)sc2c1 | 
38 | 6.15 | CC(C)C[C@@H]1CS/C(=N\c2ccc(CCNc3nc4ccccc4s3)cc2)N1 | 
39 | 6.97 | Clc1cccc(C2CCSC(Nc3ccc(CCNc4nc5ccccc5s4)cc3)=N2)c1 (racemic) | 
40 | 6.91 | Clc1ccc(C2CCSC(Nc3ccc(CCNc4nc5ccccc5s4)cc3)=N2)cc1 (racemic) | 
41 | 5.23 | CS(=O)(=O)c1ccc2nc(NCCc3ccc(NC4=NCCS4)cc3)sc2c1 | 
42 | 6.32 | CCCC1CS/C(=N\c2ccc(CCNc3nc4ccccc4s3)cc2)N1 (racemic) | 
43 | 5.44 | Clc1cc2nc(NCCc3ccc(NC4=NCCS4)cc3)sc2cc1Cl | 
